# Laboratory results as given in ChEMBL document CHEMBL3994624, “Antimalarial Pyrido[1,2-a]benzimidazoles: Lead Optimization, Parasite Life Cycle Stage Profile, Mechanistic Evaluation, Killing Kinetics, and in Vivo Oral Efficacy in a Mouse Model” (J Med Chem, 2017).
# Active and inactive are the calls of the source. The rule behind the calls is not given here.
# Key:
# [1] = Tmax in C57/Bl6 mouse at 10 mg/kg, po administered via gavage by LC-MS method; format: ADME, organism-based; conditions: in vivo
# Method in brief: (§1)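 Mice (n=3) given a single oral dose of 10 mg/kg as a suspension in […] HPMC; plasma sampled over 24 h. Parameters were estimated by nonlinear mixed-effects modelling with a two-compartment disposition model, first-order absorption and elimination.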
# [2] = tested on: Mus musculus; assay: AUC (0 to infinity) in C57/Bl6 mouse at 10 mg/kg, po administered via gavage by LC-MS method; format: ADME, organism-based; design: dose 10 mg/kg, route oral, time infinity; conditions: in vivo; method in brief: as §1
# [3] = tested on: Plasmodium berghei; assay: Antimalarial activity against GFP-fused Plasmodium berghei ANKA infected in mouse assessed as mouse mean survival days at 50 mg/kg, po administered once daily for 4 days; format: functional
# Method in brief: (§2)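 P. berghei-infected mice (n=3 per dose) dosed orally once daily on 4 consecutive days at 4, 24, 48 and 72 h after infection; compound in 90/10 Tween80/ethanol (v/v) diluted 10-fold with water. Read-outs were % parasitemia reduction, mean survival time in days and cure; mice with <40% parasitemia reduction euthanized on day 4.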
# [4] = tested on: Plasmodium berghei; assay: Antimalarial activity against GFP-fused Plasmodium berghei ANKA infected in mouse assessed as reduction in parasitemia at 10 mg/kg, po administered once daily for 4 days by flow cytometry relative to control; format: functional; design: scale not given: the % may be the effect or the level left
# Method in brief: (§3)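 P. berghei-infected mice, 3 per group. Compound formulated in 90/10 Tween80/ethanol (v/v), diluted 10-fold with water, given orally once daily at 4, 24, 48 and 72 h post-infection. Outcomes: % parasitemia reduction versus untreated control, mean survival days, and cured/infected. Mice with <40% reduction euthanized on day 4.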
# [5] = tested on: Plasmodium falciparum; assay: Ratio of IC50 for chloroquine-sensitive Plasmodium falciparum NF54 after 24 hrs to IC50 for chloroquine-sensitive Plasmodium falciparum NF54 after 72 hrs; format: functional
# [6] = tested on: Plasmodium berghei; assay: Antimalarial activity against GFP-fused Plasmodium berghei ANKA infected in mouse assessed as reduction in parasitemia at 30 mg/kg, po administered once daily for 4 days by flow cytometry relative to control; format: functional; design: scale not given: the % may be the effect or the level left; method in brief: as §3
# [7] = tested on: Mus musculus; assay: AUC (0 to infinity) in C57/Bl6 mouse at 2.5 mg/kg, iv by LC-MS method; format: ADME, organism-based; design: dose 2.5 mg/kg, time infinity, route intravenous; conditions: in vivo
# Method in brief: (§4)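 Mice (n=3) given a single intravenous dose of 2.5 mg/kg in dimethylacetamide:polyethylene glycol:propylene glycol/ethanol (4:1) at 1:3:6; 24 h sampling. Parameters were fitted by nonlinear mixed-effects two-compartment model with first-order elimination.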
# [8] = tested on: Plasmodium falciparum; assay: Anti-plasmodial activity against chloroquine-sensitive Plasmodium falciparum NF54 late 4/5 stage gametocytes assessed as reduction in ATP levels after 24 hrs by BacTiter-Glo reagent based bioluminescence assay; format: functional; conditions: NF54, 24 h
# [9] = tested on: Huh-7; assay: Cytotoxicity against human HuH7 cells at 1 to 10 uM after 48 hrs by Alamarblue assay; format: cell-based; conditions: huh-7, 48 h
# [10] = Metabolic stability in human liver microsomes assessed as compound remaining at 1 uM in presence of NADPH after 30 mins by LC-MS/MS analysis; format: ADME, microsome; conditions: read-out: Stability
# Method in brief: (§5)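 Mouse and human liver microsomes; % compound remaining after 30 min.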
# [11] = tested on: Plasmodium berghei; assay: Antimalarial activity against GFP-fused Plasmodium berghei ANKA infected in mouse assessed as mouse mean survival days at 30 mg/kg, po administered once daily for 4 days; format: functional; method in brief: as §2
# [12] = Selectivity index, ratio of IC50 for CHO cells to IC50 for chloroquine-sensitive Plasmodium falciparum NF54; format: toxicity; conditions: hamster, read-out: Ratio IC50
# Method in brief: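 Selectivity index = IC50 CHO / IC50 PfNF54.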
# [13] = tested on: Plasmodium falciparum; assay: Ratio of IC50 for chloroquine-sensitive Plasmodium falciparum NF54 early 2/3 stage gametocytes to IC50 for chloroquine-sensitive Plasmodium falciparum NF54 late 4/5 stage gametocytes; format: functional
# Method in brief: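 Early (stage II/III) and late (stage IV/V) gametocytes tested in parallel luciferase reporter assays; stage preference = EG IC50/LG IC50.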
# [14] = tested on: Plasmodium berghei; assay: Antimalarial activity against GFP-fused Plasmodium berghei ANKA infected in mouse assessed as mouse mean survival days at 3 mg/kg, po administered once daily for 4 days; format: functional; method in brief: as §2
# [15] = Volume of distribution in C57/Bl6 mouse at 2.5 mg/kg, iv by LC-MS method; format: ADME, organism-based; conditions: in vivo; method in brief: as §4
# [16] = tested on: Plasmodium falciparum; assay: Anti-plasmodial activity against chloroquine-sensitive Plasmodium falciparum NF54 by [3H]-hypoxanthine incorporation assay; format: functional
# Method in brief: (§6)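 P. falciparum asexual blood-stage growth inhibition by [3H]hypoxanthine incorporation; chloroquine and artesunate run as reference drugs in every experiment; IC50 given as mean of ≥2 independent experiments.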
# [17] = Cmax in C57/Bl6 mouse at 10 mg/kg, po administered via gavage by LC-MS method; format: ADME, organism-based; design: dose 10 mg/kg, route oral; conditions: in vivo; method in brief: as §1
# [18] = tested on: Plasmodium falciparum; assay: Anti-plasmodial activity against multidrug resistant Plasmodium falciparum K1 by [3H]-hypoxanthine incorporation assay; format: functional; method in brief: as §6
# [19] = Clearance in C57/Bl6 mouse at 2.5 mg/kg, iv by LC-MS method; format: ADME, organism-based; conditions: in vivo; method in brief: as §4
# [20] = Kinetic solubility of the compound in FaSSIF at pH 6.5 after 2 hrs by shake flask method; format: physicochemical; conditions: read-out: Kinetic_solubility
# [21] = tested on: Plasmodium berghei; assay: Antimalarial activity against GFP-fused Plasmodium berghei ANKA infected in mouse assessed as reduction in parasitemia at 50 mg/kg, po administered once daily for 4 days by flow cytometry relative to control; format: functional; design: scale not given: the % may be the effect or the level left; method in brief: as §3
# [22] = tested on: Plasmodium berghei; assay: Antimalarial activity against GFP-fused Plasmodium berghei ANKA infected in mouse assessed as protection against parasitemia at 50 mg/kg, po administered once daily for 4 days measured 30 days post infection by light microscopy; format: functional, organism-based; method in brief: as §3
# [23] = tested on: CHO; assay: Cytotoxicity against CHO cells after by MTT assay; format: cell-based; conditions: Cricetulus griseus
# [24] = tested on: Plasmodium berghei; assay: Antimalarial activity against GFP-fused Plasmodium berghei ANKA infected in mouse assessed as reduction in parasitemia at 3 mg/kg, po administered once daily for 4 days by flow cytometry relative to control; format: functional; design: scale not given: the % may be the effect or the level left; method in brief: as §3
# [25] = tested on: Plasmodium berghei; assay: Antimalarial activity against GFP-fused Plasmodium berghei ANKA infected in mouse assessed as protection against parasitemia at 30 mg/kg, po administered once daily for 4 days measured 30 days post infection by light microscopy; format: functional, organism-based; method in brief: as §3
# [26] = tested on: Plasmodium berghei; assay: Antimalarial activity against GFP-fused Plasmodium berghei ANKA infected in mouse assessed as mouse mean survival days at 10 mg/kg, po administered once daily for 4 days; format: functional; method in brief: as §2
# [27] = tested on: Plasmodium berghei; assay: Antimalarial activity against GFP-fused Plasmodium berghei ANKA infected in mouse assessed as protection against parasitemia at 10 mg/kg, po administered once daily for 4 days measured 30 days post infection by light microscopy; format: functional, organism-based; method in brief: as §3
# [28] = Oral bioavailability in C57/Bl6 mouse at 10 mg/kg administered via gavage by LC-MS method; format: ADME, organism-based; conditions: in vivo; method in brief: as §1
# [29] = Metabolic stability in Balb/c mouse liver microsomes assessed as compound remaining at 1 uM in presence of NADPH after 30 mins by LC-MS/MS analysis; format: ADME, microsome; conditions: read-out: Stability; method in brief: as §5
# [30] = tested on: Plasmodium berghei; assay: Antimalarial activity against GFP-fused Plasmodium berghei ANKA infected in mouse assessed as protection against parasitemia at 3 mg/kg, po administered once daily for 4 days measured 30 days post infection by light microscopy; format: functional, organism-based; method in brief: as §3
# [31] = Half life in C57/Bl6 mouse at 2.5 mg/kg, iv by LC-MS method; format: ADME, organism-based; conditions: in vivo; method in brief: as §4
# [32] = Half life in C57/Bl6 mouse at 10 mg/kg, po administered via gavage by LC-MS method; format: ADME, organism-based; conditions: in vivo; method in brief: as §1
# [33] = tested on: Plasmodium berghei; assay: Antimalarial activity against GFP-fused Plasmodium berghei ANKA liver stage infected in HuH7 cells pretreated for 1 hr followed by parasite infection after 48 hrs by luciferase reporter gene assay; format: functional, cell-based; conditions: Huh-7
# [34] = tested on: Ferriprotoporphyrin IX; assay: Inhibition of beta hematin formation in ring stage of chloroquine-sensitive Plasmodium falciparum NF54 assessed as increase in free heme level at 0.5 to 3 times IC50 after 36 hrs by UV-vis spectra analysis
# Method in brief: (§7)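 Synchronized ring-stage parasites treated with increasing drug concentrations, then cellular fractionation. Free haem and haemozoin quantified as iron (fg/cell) and compared with untreated control; significance by p-values; parasite survival overlaid.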
# [35] = tested on: Ferriprotoporphyrin IX; assay: Inhibition of beta hematin formation in ring stage of chloroquine-sensitive Plasmodium falciparum NF54 assessed as decrease in haemozoin level at 0.5 to 3 times IC50 after 36 hrs by UV-vis spectra analysis; method in brief: as §7
# [36] = tested on: Plasmodium berghei; assay: Antimalarial activity against GFP-fused Plasmodium berghei ANKA liver stage infected in HuH7 cells pretreated for 1 hr followed by parasite infection at 1 uM after 48 hrs by luciferase reporter gene assay; format: functional, cell-based
# [37] = tested on: Ferriprotoporphyrin IX; assay: Inhibition of beta hematin formation in water/NP40/DMSO solution after 5 hrs
# [38] = tested on: Plasmodium berghei; assay: Antimalarial activity against GFP-fused Plasmodium berghei ANKA infected in mouse assessed as reduction in parasitemia at 25 mg/kg, po administered once daily for 4 days by flow cytometry relative to control; format: functional; design: scale not given: the % may be the effect or the level left
# [39] = tested on: Plasmodium berghei; assay: Antimalarial activity against GFP-fused Plasmodium berghei ANKA infected in mouse assessed as reduction in parasitemia at 6 mg/kg, po administered once daily for 4 days by flow cytometry relative to control; format: functional; design: scale not given: the % may be the effect or the level left
# [40] = tested on: Plasmodium berghei; assay: Antimalarial activity against GFP-fused Plasmodium berghei ANKA infected in mouse assessed as mouse mean survival days at 6 mg/kg, po administered once daily for 4 days; format: functional
# [41] = tested on: Plasmodium berghei; assay: Antimalarial activity against GFP-fused Plasmodium berghei ANKA infected in mouse assessed as mouse mean survival days at 12.5 mg/kg, po administered once daily for 4 days; format: functional
# [42] = tested on: Plasmodium berghei; assay: Antimalarial activity against GFP-fused Plasmodium berghei ANKA infected in mouse assessed as mouse mean survival days at 25 mg/kg, po administered once daily for 4 days; format: functional
# [43] = tested on: Plasmodium berghei; assay: Antimalarial activity against GFP-fused Plasmodium berghei ANKA infected in mouse assessed as reduction in parasitemia at 12.5 mg/kg, po administered once daily for 4 days by flow cytometry relative to control; format: functional; design: scale not given: the % may be the effect or the level left
smiles,measurement,setting,value
CCNCCNc1cc(-c2ccc(C(F)(F)F)cc2)c(C#N)c2nc3cc(Cl)c(Cl)cc3n12,Tmax,[1],10 h
same,AUC,[2],2.63 µM·h
same,MSD,[3],30 days
same,Activity,[4],99.6%
same,Ratio IC50,[5],1.5 - 2
same,Activity,[6],99.7%
same,AUC,[7],4.27 µM·h
same,IC50,[8],720 nM
same,Activity,[9],Non-Toxic
same,"remaining at 0.5 h, 1 µM",[10],95%
same,MSD,[11],30 days
same,selectivity ratio,[12],188
same,Ratio IC50,[13],1.2
same,MSD,[14],17 days
same,Vd,[15],26 L/kg
same,IC50,[16],20 nM
same,Cmax,[17],70 nM
same,IC50,[18],20 nM
same,clearance,[19],21 mL/min/kg
same,solubility kinetic at 2 h,[20],10 µM
same,Activity,[21],98%
same,Activity,[22],Active
same,IC50,[23],3390 nM
same,Activity,[24],99.5%
same,Activity,[25],Active
same,MSD,[26],18 days
same,Activity,[27],inactive
same,bioavailability,[28],< 15%
same,"remaining at 0.5 h, 1 µM",[29],81%
same,Activity,[30],inactive
same,half-life,[31],15 h
same,half-life,[32],15 h
N#Cc1c(-c2ccc(C(F)(F)F)cc2)c(F)c(NCCN2CCC(O)C2)n2c1nc1ccccc12 (stereo not given),IC50,[33],1420 nM
same,Ratio IC50,[5],22
same,inhibition,[34],inactive
same,Activity,[9],Non-Toxic
same,selectivity ratio,[12],1080
same,IC50,[16],190 nM
same,IC50,[18],170 nM
same,solubility kinetic at 2 h,[20],80 µM
same,inhibition,[35],inactive
same,IC50,[23],206000 nM
same,Activity,[36],Active
same,"remaining at 0.5 h, 1 µM",[29],37%
same,IC50,[37],120000 nM
CCNCCNc1cc(-c2ccc(C(F)(F)F)cc2)c(C#N)c2nc3ccccc3n12.Cl,MSD,[3],14 days
same,Activity,[38],96%
same,Activity,[39],38%
same,MSD,[14],4 days
same,MSD,[40],7 days
same,MSD,[41],14 days
same,Activity,[21],96%
same,Activity,[24],<40%
same,MSD,[42],14 days
same,Activity,[43],81%
